# Columns and labels:
# [1] = Chemical stability of the compound in phosphate buffer saline at pH 2 assessed as half life; assay type: physicochemical
# [2] = Chemical stability of the compound in phosphate buffer saline at pH 7.4 assessed as half life; assay type: physicochemical; conditions: for t1/2: buffer; for half-life: phosphate buffer saline
# Method in brief: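 Compound incubated in phosphate buffer, pH 7.4, 37 °C, to follow chemical hydrolysis; half-life reported in hours.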
# [3] = system: Trypanosoma brucei; assay: Antitrypanosomal activity against Trypanosoma brucei BS427 after 48 hrs by Alamar blue assay; assay type: functional, organism-based
# Method in brief: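 Bloodstream-form T. b. brucei s427 wild type, grown in HMI-9 + 10% FCS at 37 °C, 5% CO2. Parasites seeded at 4 × 10^4 cells/mL onto 11-point 1:2 serial dilutions from a 200 μM stock in medium; drug-free well as control. After 48 h, Alamar Blue (0.49 mM in PBS) added, 24 h more; fluorescence ex 544/em 590 nm. EC50 fitted; duplicate, repeated three times.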
# [4] = system: Blood; assay: Half life in mouse blood; assay type: ADME, tissue-based
# Method in brief: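 Prodrugs incubated in mouse blood to gauge their stability toward esterases. Half-life reported in minutes.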
# [5] = system: Liver microsomes; assay: Clearance in pooled human liver microsomes at 0.5 uM; assay type: ADME, Microsome
# Method in brief: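 Pooled human liver microsomes (0.5 mg/mL in 50 mM potassium phosphate, pH 7.4) with compound at 0.5 μM; reaction started with excess NADPH. Samples at 0, 3, 6, 9, 15, 30 min, quenched in acetonitrile with internal standard, centrifuged, analysed by UPLC-MS/MS. Rate constant from exponential decay of compound/internal standard peak-area ratio; clearance given as mL/min/g.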
# [6] = Trypanosoma brucei, BS427, 48 h, read-out: EC50
Compound,t1/2 [1] [h],t1/2 [2] [h],"EC50 [3, 6] [nM]",t1/2 [4] [h],CL [5] [mL/min/g],half-life [2] [h],EC50 [3]
COC(=O)[C@H](NP(=O)(OC[C@H]1OC(C)(C)O[C@H]1C(=O)NO)Oc1ccc(C)cc1)C(C)C (some centres not stated),28,45,150,,,,
CCOC(=O)[C@@H](C)NP(=O)(OC[C@H]1OC(C)(C)O[C@H]1C(=O)NO)Oc1ccccc1 (some centres not stated),,29,780,< 0.25,,,
COC(=O)CNP(=O)(OC[C@H]1OC(C)(C)O[C@H]1C(=O)NO)Oc1ccccc1 (some centres not stated),,,11400,< 0.25,,,
CC(C)[C@@H](NP(=O)(OC[C@H]1OC(C)(C)O[C@H]1C(=O)NO)Oc1ccccc1)C(=O)OC(C)(C)C (some centres not stated),28,68,90,2,5,,
COC(=O)[C@@H](C)NP(=O)(OC[C@H]1OC(C)(C)O[C@H]1C(=O)NO)Oc1ccc(OC)cc1 (some centres not stated),8.5,,3790,,,,
COC(=O)[C@@H](C)NP(=O)(OC[C@H]1OC(C)(C)O[C@H]1C(=O)NO)Oc1ccc(C)cc1 (some centres not stated),,30,310,< 0.25,,,
CCOC(=O)[C@H](NP(=O)(OC[C@H]1OC(C)(C)O[C@H]1C(=O)NO)Oc1ccc(C)cc1)C(C)C (some centres not stated),15,25,40,0.75,,,
COC(=O)[C@H](NP(=O)(OC[C@H]1OC(C)(C)O[C@H]1C(=O)NO)Oc1ccccc1)C(C)C (some centres not stated),,21,360,0.75,,,
CCOC(=O)[C@H](NP(=O)(OC[C@H]1OC(C)(C)O[C@H]1C(=O)NO)Oc1ccc(OC)cc1)C(C)C (some centres not stated),,,110,,,,
COC(=O)[C@@H](C)NP(=O)(OC[C@H]1OC(C)(C)O[C@H]1C(=O)NO)Oc1ccccc1 (some centres not stated),,,,< 0.25,,5,
CC1(C)O[C@H](COP(=O)(O)O)[C@H](C(=O)NO)O1,,,> 330000,,,,
Cc1cccc(OP(=O)(N[C@@H](C(=O)OC(C)(C)C)C(C)C)OC[C@H]2OC(C)(C)O[C@H]2C(=O)NO)c1C (some centres not stated),,> 24,8,> 8,10,,
CCOC(=O)[C@@H](C)NP(=O)(OC[C@H]1OC(C)(C)O[C@H]1C(=O)NO)Oc1ccc(C)cc1 (some centres not stated),,34,180,,,,
COC(=O)[C@@H](C)NP(=O)(OC[C@H]1OC(C)(C)O[C@H]1C(=O)NO)Oc1cccc(C)c1C (some centres not stated),,,270,,,30,
COC(=O)[C@@H](C)NP(=O)(OC[C@H]1OC(C)(C)O[C@H]1C(=O)NO)Oc1ccc([N+](=O)[O-])cc1 (some centres not stated),,,43800,,,0.85,
CCOC(=O)[C@H](NP(=O)(OC[C@H]1OC(C)(C)O[C@H]1C(=O)NO)Oc1ccccc1)C(C)C (some centres not stated),,61,240,2,,,
CC1(C)O[C@H](COP2(=O)OCc3ccccc3O2)[C@H](C(=O)NO)O1 (some centres not stated),,,,,,,Not Active
CCOC(=O)[C@H](NP(=O)(OC[C@H]1OC(C)(C)O[C@H]1C(=O)NO)Oc1cccc(C)c1C)C(C)C (some centres not stated),10,48,50,1,,,

# Reference: ChEMBL document CHEMBL1212884, “Aryl phosphoramidates of 5-phospho erythronohydroxamic acid, a new class of potent trypanocidal compounds” (J Med Chem, 2010)
